Experimental data taken from ChEMBL document CHEMBL1122064, “Synthesis and biological evaluation of 17-[131I]iodo-9-telluraheptadecanoic acid, a potential imaging agent” (J Med Chem, 1982).

What was measured:
Rattus norvegicus [1] = assay: Distribution of radioactivity in blood of Fischer 344 female rat after 30 min of intravenous administration; type: ADME, organism-based; conditions: in vivo, 0.5 h
Rattus norvegicus [2] = assay: Distribution of radioactivity in heart of Fischer 344 female rat after 60 min of intravenous administration; type: ADME, organism-based; conditions: in vivo, 1 h
Rattus norvegicus [3] = assay: Distribution of radioactivity in blood of Fischer 344 female rat after 5 min of intravenous administration; type: ADME, organism-based; conditions: in vivo
How it was run: (§1)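 In female Fischer 344 rats, each animal received about 2.5 µCi of the 123mTe-labelled fatty acid (sp act. ~16 mCi/mmol) in 6% bovine serum albumin through a lateral tail vein. Four rats were used per time point. Excised organs were rinsed, blotted, weighed and counted on a Ge(Li) analyzer. Results are mean (range) % injected dose per gram.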

Rattus norvegicus [4] = assay: Distribution of radioactivity in liver of Fischer 344 female rat after 30 min of intravenous administration; type: ADME, organism-based; conditions: in vivo, 0.5 h
How it was run: (§2)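 Female Fischer 344 rats, 10-12 weeks, 170-200 g, fed ad libitum. The labelled fatty acid was given in 6% bovine serum albumin via a lateral tail vein under ether anaesthesia. Rats were killed by CO2 anaesthesia and cervical fracture; organs were excised, rinsed, blotted, weighed and counted by Ge(Li) analyzer. Results are mean percent injected dose/g with range.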

Rattus norvegicus [5] = assay: Distribution of radioactivity in lungs of Fischer 344 female rat after 60 min of intravenous administration; type: ADME, organism-based, Lung; conditions: in vivo, 1 h; how it was run: as §2
Rattus norvegicus [6] = assay: Distribution of radioactivity in kidneys of Fischer 344 female rat after 30 min of intravenous administration; type: ADME, organism-based, Kidney; conditions: in vivo, 0.5 h
Rattus norvegicus [7] = assay: Distribution of radioactivity in kidneys of Fischer 344 female rat after 5 min of intravenous administration; type: ADME, organism-based, Kidney; conditions: in vivo; how it was run: as §1
Rattus norvegicus [8] = assay: Distribution of radioactivity in lungs of Fischer 344 female rat after 30 min of intravenous administration; type: ADME, organism-based, Lung; conditions: in vivo, 0.5 h; how it was run: as §2
Rattus norvegicus [9] = assay: Distribution of radioactivity in blood of Fischer 344 female rat after 60 min of intravenous administration; type: ADME, organism-based; conditions: in vivo, 1 h
Rattus norvegicus [10] = assay: Distribution of radioactivity in liver of Fischer 344 female rat after 60 min of intravenous administration; type: ADME, organism-based; conditions: in vivo, 1 h; how it was run: as §2
Rattus norvegicus [11] = assay: Distribution of radioactivity in kidneys of Fischer 344 female rat after 60 min of intravenous administration; type: ADME, organism-based, Kidney; conditions: in vivo, 1 h
Rattus norvegicus [12] = assay: Distribution of radioactivity in liver of Fischer 344 female rat after 5 min of intravenous administration; type: ADME, organism-based; conditions: in vivo
How it was run: (§3)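 Tracer was the 123mTe-labelled fatty acid, about 2.5 μCi per rat (sp act. ~16 mCi/mmol), given in 6% bovine serum albumin into a lateral tail vein. Female Fischer 344 rats, 10-12 weeks, 170-200 g, four per time point. Excised organs were rinsed, blotted and weighed, then counted by Ge(Li) analyzer, with mean percent injected dose/g and range reported.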

Rattus norvegicus [13] = assay: Distribution of radioactivity in heart of Fischer 344 female rat after 5 min of intravenous administration; type: ADME, organism-based; conditions: in vivo; how it was run: as §1
Rattus norvegicus [14] = assay: Distribution of radioactivity in lungs of Fischer 344 female rat after 5 min of intravenous administration; type: ADME, organism-based, Lung; conditions: in vivo; how it was run: as §3
Rattus norvegicus [15] = assay: Distribution of radioactivity in heart of Fischer 344 female rat after 30 min of intravenous administration; type: ADME, organism-based; conditions: in vivo, 0.5 h

O=C(O)CCCCCCCC[123Te]CCCCCCCCI
Distribution of radioactivity (Rattus norvegicus [1]): 0.36 dose g-1 | Distribution of radioactivity (Rattus norvegicus [2]): 1.58 dose g-1 | Distribution of radioactivity (Rattus norvegicus [3]): 0.13 dose g-1 | Distribution of radioactivity (Rattus norvegicus [4]): 2.11 dose g-1 | Distribution of radioactivity (Rattus norvegicus [5]): 0.56 dose g-1 | Distribution of radioactivity (Rattus norvegicus [6]): 1.05 dose g-1 | Distribution of radioactivity (Rattus norvegicus [7]): 1.17 dose g-1 | Distribution of radioactivity (Rattus norvegicus [8]): 0.62 dose g-1 | Distribution of radioactivity (Rattus norvegicus [9]): 0.25 dose g-1 | Distribution of radioactivity (Rattus norvegicus [10]): 1.65 dose g-1 | Distribution of radioactivity (Rattus norvegicus [11]): 0.99 dose g-1 | Distribution of radioactivity (Rattus norvegicus [12]): 3.33 dose g-1 | Distribution of radioactivity (Rattus norvegicus [13]): 1.38 dose g-1 | Distribution of radioactivity (Rattus norvegicus [14]): 0.67 dose g-1 | Distribution of radioactivity (Rattus norvegicus [15]): 2.24 dose g-1
